Data set [1] addresses T1, Diamine acetyltransferase 1 (Homo sapiens, UniProt P21673). Kind of data set: Drug metabolism in human HepG2 cells assessed as SSAT1-mediated (N1-acetyl)-1,12-diamino-3,6,9-triazadodecane formation at 100 uM for 24 hrs in presence of SSAT2 shRNA. The class given is ADME, cell-based. The conditions noted are these: hepg2, 24 h. The method, boiled down: (§1)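 HepG2 cells were transduced with control, SSAT1 or SSAT2 shRNA lentiviral particles and stable clones selected with puromycin (5 µg/ml) for one week. Cells were plated overnight, then incubated 24 h with 1 mM TETA or 100 µM SpmTrien. Intracellular metabolites were measured. Means ± SD, n=3.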
Target sequence in this assay (P21673 whole entry): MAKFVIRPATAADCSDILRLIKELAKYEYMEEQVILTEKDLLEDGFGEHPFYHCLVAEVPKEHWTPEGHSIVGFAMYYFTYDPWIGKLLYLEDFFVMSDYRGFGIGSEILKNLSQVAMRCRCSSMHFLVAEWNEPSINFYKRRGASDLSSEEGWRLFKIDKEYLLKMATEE

For data set [2], the target named is T1, Diamine acetyltransferase 1. Kind of data set: Drug metabolism in human HepG2 cells assessed as SSAT1-mediated (N1-acetyl)-1,12-diamino-3,6,9-triazadodecane formation at 100 uM for 24 hrs. The data set is classed as ADME, cell-based. To be noted: hepg2, 24 h.
Target sequence in this assay (P21673 whole entry): as above
Data set [3] relates to HepG2. Kind of data set: Drug metabolism in human HepG2 cells at 100 uM for 24 hrs in presence of SSAT1 shRNA. The data set is classed as ADME, cell-based. To be noted: hepg2, 24 h. The method, boiled down:
as §1

Data set [4] is described as follows: Drug metabolism in SSAT1-knockout mouse primary hepatocytes at 100 uM for 4 hrs. The class given is ADME, cell-based, Hepatocyte. A digest of the protocol: (§2)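 Hepatocytes from SSAT1-KO or wild-type mouse liver were isolated by collagenase perfusion and plated on collagen I in William's E with dexamethasone, FBS and insulin. They were reverse-transfected with control or SSAT2 siRNA (100 nM) for 2 d, then exposed to 1 mM TETA or 100 µM SpmTrien for 4 h. Intracellular metabolites were measured. Means ± SD, n=3.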

For data set [5], the target named is T2, Diamine acetyltransferase 1 (Mus musculus, UniProt P48026). Kind of data set: Drug metabolism in mouse primary hepatocytes assessed as SSAT1-mediated (N1-acetyl)-1,12-diamino-3,6,9-triazadodecane formation at 100 uM for 4 hrs in presence of SSAT2 siRNA. The data set is classed as ADME, cell-based, Hepatocyte. A digest of the protocol: as §2
T2 sequence (P48026 whole entry): as the sequence (P21673 whole entry) above, with V5K, A12S, E32D, L42Q, R119K, T169A counted along it
The target in data set [6] is T1, Diamine acetyltransferase 1. The data set can be described thus: Drug metabolism in human HepG2 cells assessed as SSAT1-mediated (N1-acetyl)-spermine formation at 100 uM for 24 hrs. The class given is ADME, cell-based. To be noted: hepg2, 24 h.
Target sequence in this assay (P21673 whole entry): as the sequence (P21673 whole entry) above
Data set [7] has the same target. The data set can be described thus: Drug metabolism in human HepG2 cells assessed as SSAT1-mediated (N1-acetyl)-spermidine formation at 100 uM for 24 hrs. The class given is ADME, cell-based. To be noted: hepg2, 24 h.
Target sequence in this assay (P21673 whole entry): as above
For data set [8] the target is unchanged. The data set can be described thus: Activity of human recombinant SSAT1 assessed as compound formation treated with 1 mM SpmTrien for 50 mins by HPLC analysis. The data set is classed as ADME. The method, boiled down:
(§3)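 SpmTrien (1 mM) incubated with 50-100 ng human recombinant enzyme for 10-50 min at 37 °C in 100 mM Tris-HCl pH 7.8 containing 1 mM acetyl-CoA and 1 mM DTT. The reaction was stopped with sulphosalicylic acid containing diaminoheptane as internal standard, and acetylated products were quantified by HPLC.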
Target sequence in this assay (P21673 whole entry): as above

For data set [9] the target is unchanged. Kind of data set: Drug level in human HepG2 cells assessed as SSAT1-mediated compound formation treated with SpmTrien at 100 uM for 24 hrs pretreated with 50 uM DENSpm for 24 hrs. The class given is ADME, cell-based. To be noted: hepg2, 24 h. A digest of the protocol:
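HepG2 cells were pretreated for 24 h with 50 µM DENSpm or medium alone, washed, then incubated for 24 h with 1 mM TETA or 100 µM SpmTrien. Intracellular metabolites were measured from cell lysates. Means ± SD, n=3.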
Target sequence in this assay (P21673 whole entry): as above

Data set [10] has as its target T3, Thialysine N-epsilon-acetyltransferase (Homo sapiens, UniProt Q96F10). The data set can be described thus: Activity of human recombinant SSAT2 assessed as compound formation treated with 1 mM SpmTrien for 50 mins by HPLC analysis. The class given is ADME. A digest of the protocol:
as §3

In data set [11] the target is T3, Thialysine N-epsilon-acetyltransferase. The data set can be described thus: Drug level in human HepG2 cells assessed as SSAT2-mediated compound formation treated with TETA at 1 mM for 24 hrs. To be noted: hepg2, 24 h, 1000 µM. The data set is classed as ADME, cell-based.
The target in data set [12] is T1, Diamine acetyltransferase 1. Kind of data set: Drug level in human HepG2 cells assessed as SSAT1-mediated compound formation treated with SpmTrien at 100 uM for 24 hrs. The class given is ADME, cell-based. To be noted: hepg2, 24 h.
In data set [13] the target is Thialysine N-epsilon-acetyltransferase (Mus musculus, UniProt Q6P8J2). The data set can be described thus: Drug level in mouse primary hepatocytes assessed as SSAT2-mediated compound formation per ug DNA treated with TETA at 1 mM for 4 hrs. The conditions noted are these: 1000 µM.
Thialysine N-epsilon-acetyltransferase (Mus musculus, UniProt Q6P8J2), sequence (Q6P8J2 whole entry): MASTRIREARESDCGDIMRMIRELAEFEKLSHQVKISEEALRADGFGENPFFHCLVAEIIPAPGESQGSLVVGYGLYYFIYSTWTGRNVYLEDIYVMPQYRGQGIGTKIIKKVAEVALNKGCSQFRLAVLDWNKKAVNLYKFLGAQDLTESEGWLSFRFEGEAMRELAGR
The target of data set [14] is T3, Thialysine N-epsilon-acetyltransferase. Kind of data set: Drug level in human HepG2 cells assessed as SSAT2-mediated compound formation treated with TETA at 1 mM for 24 hrs in presence of SSAT1 shRNA. The class given is ADME, cell-based. The conditions noted are these: hepg2, 24 h, 1000 µM. The method, boiled down:
as §1

Data set [15] has as its target T1, Diamine acetyltransferase 1. Kind of data set: Drug level in human HepG2 cells assessed as SSAT1-mediated compound formation treated with TETA at 1 mM for 24 hrs pretreated with 50 uM DENSpm for 24 hrs. To be noted: hepg2, 24 h, 1000 µM.
Target sequence in this assay (P21673 whole entry, looked up): as the sequence (P21673 whole entry) above
Data set [16] concerns the target T3, Thialysine N-epsilon-acetyltransferase. The data set can be described thus: Drug level in human HepG2 cells assessed as SSAT2-mediated compound formation per ug DNA treated with TETA at 1 mM for 24 hrs. The data set is classed as ADME, cell-based. To be noted: hepg2, 24 h, 1000 µM.
Data set [17] has as its target T2, Diamine acetyltransferase 1. Kind of data set: Drug level in mouse primary hepatocytes assessed as SSAT1-mediated compound formation per ug DNA treated with SpmTrien at 100 uM for 4 hrs.
For data set [18] the target is unchanged. Kind of data set: Drug level in mouse primary hepatocytes assessed as SSAT1-mediated compound formation treated with 100 uM SpmTrien for 4 hrs in presence of SSAT2 siRNA. The data set is classed as ADME, cell-based, Hepatocyte. A digest of the protocol:
as §2

Data set [19] deals with T1, Diamine acetyltransferase 1. Kind of data set: Drug level in human HepG2 cells assessed as SSAT1-mediated compound formation per ug DNA treated with Spm Trien at 100 uM for 24 hrs. The data set is classed as ADME, cell-based. To be noted: hepg2, 24 h.
Data set [20] has the same target. Kind of data set: Drug level in human HepG2 cells assessed as SSAT1-mediated compound formation treated with SpmTrien at 100 uM for 24 hrs in presence of SSAT2 shRNA. The class given is ADME, cell-based. The conditions noted are these: hepg2, 24 h. The method, boiled down: as §1

T3 sequence (Q96F10 whole entry): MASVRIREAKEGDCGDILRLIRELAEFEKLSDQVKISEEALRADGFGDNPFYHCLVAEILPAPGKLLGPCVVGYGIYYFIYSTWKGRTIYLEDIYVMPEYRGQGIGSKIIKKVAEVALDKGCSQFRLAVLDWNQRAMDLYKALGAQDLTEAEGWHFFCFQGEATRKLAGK

For the molecule `NCCCNCCNCCNCCN`, the Drug metabolism entry is recorded as “metabolite_detected” in data set [1]; “metabolite_detected” in [2]; “metabolite_not_detected” in data set [3]; “metabolite_not_detected” in data set [4]; “metabolite_detected” in data set [5]; “metabolite_detected” in data set [6]. The Drug metabolism result in [7] is “metabolite_detected”.
Take `CC(=O)NCCCNCCNCCNCCN`: the Drug metabolism in data set [8] was 4.2 nmol; in data set [9], “metabolite_detected”; in [10], 1.1 nmol.
For the molecule `CC(=O)NCCCNCCCCNCCCN`, the Drug metabolism result in data set [11] and in data set [12] was “metabolite_detected” throughout.
As to `CC(=O)NCCNCCNCCN`, the Drug metabolism result in data set [11] was “metabolite_detected”; in data set [13] it was 40 pmol/h; in [14], “metabolite_detected”; in data set [15] it was “metabolite_detected”; in data set [16], 10 pmol/h.
On to `CC(=O)NCCCNCCCCN`, for which the Drug metabolism result in [11] and in data set [12] was “metabolite_detected” in each case.
Consider `CC(=O)NCCNCCNCCNCCCN`, for which the Drug metabolism in data set [17] was 3.4 pmol/h; in data set [18], “metabolite_detected”; in data set [8], 12.8 nmol; in [19] it was 0.8 pmol/h; in [12] it was “metabolite_detected”; in data set [20], “metabolite_detected”. Besides, the Drug metabolism entry is given as “metabolite_detected” in [9] and 0.65 nmol in data set [10].

These data come from ChEMBL document CHEMBL3526099, “Metabolism of triethylenetetramine and 1,12-diamino-3,6,9-triazadodecane by the spermidine/spermine-N(1)-acetyltransferase and thialysine acetyltransferase” (Drug Metab Dispos, 2013).
